This note sets out measurements from the M2OR odorant receptor database.

The structures appear in SMILES notation.

The assay has as its target T1, OR1A1 (Homo sapiens) (UniProt Q9P1Q5).
T1 sequence (whole entry): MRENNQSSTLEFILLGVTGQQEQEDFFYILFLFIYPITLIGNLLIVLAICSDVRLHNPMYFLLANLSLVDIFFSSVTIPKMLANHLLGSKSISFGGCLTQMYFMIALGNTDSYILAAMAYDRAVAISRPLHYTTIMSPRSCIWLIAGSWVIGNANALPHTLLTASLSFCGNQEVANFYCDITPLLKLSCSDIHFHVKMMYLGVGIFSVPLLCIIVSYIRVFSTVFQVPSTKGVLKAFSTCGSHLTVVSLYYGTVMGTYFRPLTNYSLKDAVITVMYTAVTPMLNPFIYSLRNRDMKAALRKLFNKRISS
The note with it: stereoisomer not certain. A digest of the protocol:
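Each entry records the cell line, G-protein, co-transfected protein and tags used. Methods varied with the source, often transient luciferase assays in mammalian cell lines. A receptor–molecule pair is called responsive (active) if the original authors judged its signal statistically different from baseline and non-responsive (inactive) otherwise.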
Turning to `COC1=C(C)OC(C)C1=O` (stereo unspecified), the “odorant receptor agonist call” value is “inactive”.

Consider `C=CCSC`, for which the “odorant receptor agonist call” value was “inactive”. `COC(=O)C=Cc1ccccc1`: the “odorant receptor agonist call” value is “inactive”. For `SCc1cccs1` the value was “inactive”. For `CCC(S)C(C)=O` (stereo unspecified) the value was “inactive”. Then `O=C(O)C=Cc1ccc(O)cc1`, with “inactive”. Turning to `CSSSC`, the “odorant receptor agonist call” value was “inactive”. Then `CCCCCC1=C(C)CCC1=O`, with “active”; and `CC(C)=CCCC(C)=CC#N`, with “inactive”; and `CCCCCCCCC(=O)O`, with “inactive”. For the compound `CCCCC(=O)CC(C)=O`, the “odorant receptor agonist call” value is “active”. For `C=CCOC(=O)CCCCCC` the value was “active”; for `COc1ccc(C)cc1O`, “inactive”. Then `CSCSC`, with “inactive”.

With `CC(=O)OCC=C(C)C`, the “odorant receptor agonist call” value was “inactive”. With `COc1nccnc1C(C)C`, the “odorant receptor agonist call” value is “inactive”. For `CCC(C)CO` (stereo unspecified) the value was “inactive”; for `COc1ccccc1`, “inactive”; for `CCCC(=O)C(C)CC` (stereo unspecified), “inactive”. For `Cc1occc1S` the value was “inactive”.

For the compound `O=C1CCOc2ccccc21`, the “odorant receptor agonist call” value was “active”. Then `CCc1nccnc1CC`, with “inactive”; and `OCCc1ccccc1`, with “inactive”; and `CCCCCO`, with “inactive”.

Consider `COc1ccc2ccc(=O)oc2c1`, for which the “odorant receptor agonist call” value is “inactive”. For `CSCCC=O` the value was “inactive”.

With `CCCCC(=O)CC`, the “odorant receptor agonist call” value is “active”. Then `CCCC(=O)OCC`, with “inactive”; and `CC(C)=CCCC(C)CC(=O)O` (stereo unspecified), with “inactive”; and `CCCCCCCC(=O)OCC`, with “inactive”.

As to `CCCCC(=O)C(C)=O`, the “odorant receptor agonist call” value was “inactive”. Consider `CCCCC(C)CCC(=O)O` (stereo unspecified), for which the “odorant receptor agonist call” value was “inactive”. For `CCCCCCCC(C)=O` the value was “active”; for `COc1cccc(OC)c1O`, “inactive”. For `CC(C)C12CCC(C)(CC1)O2`, the “odorant receptor agonist call” value was “inactive”. For `C1CCNC1` the value was “inactive”.
